From ChEMBL document CHEMBL1122443, “Synthesis and antitumor evaluation of selected 5,6-disubstituted 1(2)H-indazole-4,7-diones” (1983)

Assays:
Type in all cases: functional
[1] = tested on: Mus musculus; test: Anti tumor activity in mice bearing lymphocytic leukemia P-388 at 1 mg/kg
Method in brief: (§1)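 Male BDF1 mice (20–23 g) were inoculated ip with 1 × 10⁶ P-388 leukemia cells on day 0. Compound was given ip once daily on days 1–14 in 0.05% Tween 80 vehicle, with a vehicle control group and 5-fluorouracil as positive control. Activity was scored as % T/C, average days survived treated/control, with >125% taken as significant.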

[2] = tested on: Mus musculus; test: Antitumor activity in CF1 mice bearing Ehrlich ascites carcinoma measured as ascites volume at 5 mg/kg
Method in brief: (§2)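 Male CF1 mice (22–25 g) received 2 × 10⁶ Ehrlich carcinoma cells ip on day 0. Dosing was ip daily on days 1–8, with sacrifice on day 9. Ascites fluid volume per mouse and ascrit (packed cell volume) were measured for each group. Vehicle was 0.05% Tween 80, or 5% absolute EtOH in 0.05% Tween 80, used for both compound and control. 6-Mercaptopurine was the positive control.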

[3] = tested on: Mus musculus; test: Average days survived for treated / average days survived for control at 1 (mg/kg); 10.2/9.2
[4] = tested on: Mus musculus; test: Antitumor activity in CF1 mice bearing Ehrlich ascites carcinoma measured as percentage inhibition at 5 mg/kg
Method in brief: (§3)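 Ehrlich ascites model in male CF1 mice (22–25 g): 2 × 10⁶ cells ip on day 0, ip dosing days 1–8, kill on day 9. Percent inhibition = 100 − [(treated volume × treated ascrit)/(control volume × control ascrit)]. Greater than 80% was taken as significant. Vehicle was 0.05% Tween 80, alone or with 5% absolute EtOH. 6-Mercaptopurine was the positive control.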

[5] = tested on: Mus musculus; test: Antitumor activity in CF1 mice bearing Ehrlich ascites carcinoma measured as percent ascrit packed cell volume at 5 mg/kg; method in brief: as §2
[6] = tested on: Mus musculus; test: Antitumor activity in CF1 mice bearing Ehrlich ascites carcinoma measured as percent ascrit packed cell volume at 3 mg/kg; method in brief: as §2
[7] = tested on: Mus musculus; test: Antitumor activity in CF1 mice bearing Ehrlich ascites carcinoma measured as ascites volume at 3 mg/kg; method in brief: as §2
[8] = tested on: Mus musculus; test: Antitumor activity in CF1 mice bearing Ehrlich ascites carcinoma measured as survivors on day 9 at 5 mg/kg; 5/5
[9] = tested on: Mus musculus; test: Antitumor activity in CF1 mice bearing Ehrlich ascites carcinoma measured as survivors on day 9 at 3 mg/kg; 3/6
[10] = tested on: Mus musculus; test: Antitumor activity in CF1 mice bearing Ehrlich ascites carcinoma measured as percentage inhibition at 3 mg/kg; method in brief: as §3
[11] = tested on: Mus musculus; test: Average days survived for treated / average days survived for control at 1 (mg/kg); 10.8/9.2
[12] = tested on: Mus musculus; test: Antitumor activity in CF1 mice bearing Ehrlich ascites carcinoma measured as percentage inhibition at 10 mg/kg
Method in brief: (§4)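 In the Ehrlich ascites model, male CF1 mice (22–25 g) received 2 × 10⁶ cells ip on day 0 and compound ip on days 1–8, with a vehicle of 0.05% Tween 80 ± 5% EtOH. Ascites volume and ascrit were taken on day 9. % inhibition = 100 − [(vol × ascrit, treated)/(vol × ascrit, control)], with >80% taken as significant.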

[13] = tested on: Mus musculus; test: Antitumor activity in CF1 mice bearing Ehrlich ascites carcinoma measured as percent ascrit packed cell volume at 1 mg/kg
Method in brief: (§5)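 CF1 male mice (22–25 g) were inoculated ip with 2 × 10⁶ Ehrlich cells on day 0 and treated ip on days 1–8 in 0.05% Tween 80 or 5% EtOH/0.05% Tween 80 vehicle. On day 9 the mice were sacrificed, and the ascrit (packed cell volume) of the ascites fluid was determined.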

[14] = tested on: Mus musculus; test: Antitumor activity in CF1 mice bearing Ehrlich ascites carcinoma measured as survivors on day 9 at 1 mg/kg; 6/6
[15] = tested on: Mus musculus; test: Antitumor activity in CF1 mice bearing Ehrlich ascites carcinoma measured as percent ascrit packed cell volume at 10 mg/kg; method in brief: as §5
[16] = tested on: Mus musculus; test: Antitumor activity in CF1 mice bearing Ehrlich ascites carcinoma measured as survivors on day 9 at 12 mg/kg; 0/6
[17] = tested on: Mus musculus; test: Antitumor activity in CF1 mice bearing Ehrlich ascites carcinoma measured as percentage inhibition at 1 mg/kg; method in brief: as §4
[18] = tested on: Mus musculus; test: Antitumor activity in CF1 mice bearing Ehrlich ascites carcinoma measured as survivors on day 9 at 10 mg/kg; 5/6
[19] = tested on: Mus musculus; test: Antitumor activity in CF1 mice bearing Ehrlich ascites carcinoma measured as ascites volume at 10 mg/kg
Method in brief: (§6)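 Ehrlich ascites cells (2 × 10⁶) were implanted ip in male CF1 mice (22–25 g) on day 0. Dosing was ip on days 1–8 in 0.05% Tween 80 or 5% EtOH/0.05% Tween 80, with vehicle controls. Mice were killed on day 9, and ascites fluid volume per mouse was measured.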

[20] = tested on: Mus musculus; test: Antitumor activity in CF1 mice bearing Ehrlich ascites carcinoma measured as ascites volume at 1 mg/kg; method in brief: as §6
[21] = tested on: Mus musculus; test: Anti tumor activity in mice bearing lymphocytic leukemia P-388 at 15 mg/kg
Method in brief: (§7)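 Male BDF1 mice (20–23 g) inoculated ip with 1 × 10⁶ P-388 lymphocytic leukemia cells on day 0. Test agents were given ip once daily on days 1–14, with 0.05% Tween 80 as vehicle for treated and control groups. Read-out is %T/C, the mean days survived by treated over control. Values above 125% were counted as significant. 5-Fluorouracil was the positive control.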

[22] = tested on: Mus musculus; test: Average days survived for treated / average days survived for control at 12 (mg/kg); 9/9.2
[23] = tested on: Mus musculus; test: Anti tumor activity in mice bearing lymphocytic leukemia P-388 at 20 mg/kg; method in brief: as §7
[24] = tested on: Mus musculus; test: Average days survived for treated / average days survived for control at 0.5 (mg/kg); 10.5/9.2
[25] = tested on: Mus musculus; test: Antitumor activity in CF1 mice bearing Ehrlich ascites carcinoma measured as survivors on day 9 at 6 mg/kg; 5/6
[26] = tested on: Mus musculus; test: Anti tumor activity in mice bearing lymphocytic leukemia P-388 at 10 mg/kg; method in brief: as §7
[27] = tested on: Mus musculus; test: Average days survived for treated / average days survived for control at 10 (mg/kg); 12.6/9.2
[28] = tested on: Mus musculus; test: Anti tumor activity in mice bearing lymphocytic leukemia P-388 at 12 mg/kg; method in brief: as §7
[29] = tested on: Mus musculus; test: Antitumor activity in CF1 mice bearing Ehrlich ascites carcinoma measured as percent ascrit packed cell volume at 6 mg/kg; method in brief: as §2
[30] = tested on: Mus musculus; test: Average days survived for treated / average days survived for control at 1 (mg/kg); 11/9.2
[31] = tested on: Mus musculus; test: Anti tumor activity in mice bearing lymphocytic leukemia P-388 at 0.5 mg/kg; method in brief: as §1
[32] = tested on: Mus musculus; test: Average days survived for treated / average days survived for control at 20 (mg/kg); 3.6/9.2
[33] = tested on: Mus musculus; test: Antitumor activity in CF1 mice bearing Ehrlich ascites carcinoma measured as ascites volume at 6 mg/kg; method in brief: as §2
[34] = tested on: Mus musculus; test: Anti tumor activity in mice bearing lymphocytic leukemia P-388 at 5 mg/kg; method in brief: as §1
[35] = tested on: Mus musculus; test: Average days survived for treated / average days survived for control at 15 (mg/kg); 9.2/9.2
[36] = tested on: Mus musculus; test: Antitumor activity in CF1 mice bearing Ehrlich ascites carcinoma measured as percentage inhibition at 6 mg/kg; method in brief: as §3
[37] = tested on: Mus musculus; test: Average days survived for treated / average days survived for control at 5 (mg/kg); 10.9/9.2

For `Cc1noc2c1C(=O)C(Cl)=C(Cl)C2=O`, which T/C [1] is on record?
Its T/C is 111%.

What about the ascites volume [2] of the same compound?
Its ascites volume is 0 ml mouse-1.

What about the “Average survival (days)” value [3] of the same compound?
Its value is 10.2.

And the inhibition in vivo at 5 mg/kg [4]?
Its inhibition in vivo at 5 mg/kg is 100%.

What about the packed cell volume [5] of the same compound?
Its packed cell volume is 0%.

What about the packed cell volume [6] of the same compound?
Its packed cell volume is 0%.

And the ascites volume [7]?
Its ascites volume is 0 ml mouse-1.

And the Survivors [8]?
Its Survivors is 5.

What about the Survivors [9] of the same compound?
The Survivors was 3.

And the inhibition in vivo at 3 mg/kg [10]?
The inhibition in vivo at 3 mg/kg was 100%.

With `Cn1cc2c(n1)C(=O)C(Cl)=C(N1CC1)C2=O` as the compound, how does the T/C [1] read?
Its T/C is 117%.

What about the ascites volume [2] of the same compound?
The ascites volume was 0.7 ml mouse-1.

And the “Average survival (days)” value [11]?
Its value is 10.8.

What about the inhibition in vivo at 10 mg/kg [12] of the same compound?
The inhibition in vivo at 10 mg/kg was 96.3%.

And the packed cell volume [13]?
Its packed cell volume is 12.7%.

What about the inhibition in vivo at 5 mg/kg [4] of the same compound?
Its inhibition in vivo at 5 mg/kg is 83.7%.

What about the Survivors [14] of the same compound?
The Survivors was 6.

And the packed cell volume [15]?
Its packed cell volume is 8.4%.

And the Survivors [16]?
Its Survivors is 0.

What about the packed cell volume [5] of the same compound?
The packed cell volume was 36.2%.

What about the Survivors [8] of the same compound?
Its Survivors is 5.

What about the inhibition in vivo at 1 mg/kg [17] of the same compound?
The inhibition in vivo at 1 mg/kg was 72.9%.

What about the Survivors [18] of the same compound?
Its Survivors is 5.

What about the ascites volume [19] of the same compound?
The ascites volume was 0.44 ml mouse-1.

What about the ascites volume [20] of the same compound?
The ascites volume was 0.8 ml mouse-1.

How did the T/C [1] turn out when `O=C1C(Cl)=C(Cl)C(=O)c2[nH]ncc21` was run?
Its T/C is 120%.

And the T/C [21]?
The T/C was 104%.

What about the “Average survival (days)” value [22] of the same compound?
Its value is 9.

And the ascites volume [2]?
The ascites volume was 0.48 ml mouse-1.

And the T/C [23]?
Its T/C is 39%.

And the “Average survival (days)” value [24]?
Its value is 10.5.

What about the Survivors [25] of the same compound?
Its Survivors is 5.

And the T/C [26]?
Its T/C is 137%.

What about the “Average survival (days)” value [27] of the same compound?
The value was 12.6.

And the T/C [28]?
The T/C was 98%.

And the inhibition in vivo at 5 mg/kg [4]?
The inhibition in vivo at 5 mg/kg was 98.6%.

And the packed cell volume [29]?
Its packed cell volume is 24.1%.

And the “Average survival (days)” value [30]?
The value was 11.

What about the T/C [31] of the same compound?
Its T/C is 114%.

What about the packed cell volume [5] of the same compound?
Its packed cell volume is 4.5%.

What about the “Average survival (days)” value [32] of the same compound?
Its value is 3.6.

And the ascites volume [33]?
Its ascites volume is 0.6 ml mouse-1.

What about the Survivors [8] of the same compound?
Its Survivors is 5.

And the T/C [34]?
Its T/C is 118%.

What about the “Average survival (days)” value [35] of the same compound?
The value was 9.2.

What about the inhibition in vivo at 6 mg/kg [36] of the same compound?
Its inhibition in vivo at 6 mg/kg is 85.4%.

What about the “Average survival (days)” value [37] of the same compound?
Its value is 10.9.
